Data: ChEMBL document CHEMBL4376814, “Novel cyclin-dependent kinase 9 (CDK9) inhibitor with suppression of cancer stemness activity against non-small-cell lung cancer” (Eur J Med Chem, 2019)
Active and inactive are the calls of the source. No cut-off for these calls is given here.

What was measured:
[1] = target: Mitogen-activated protein kinase 11 (Homo sapiens) (UniProt Q15759); assay: Inhibition of recombinant full-length human SAPK2b at 1 uM using myelin basic protein as substrate measured after 40 mins in presence of [gamma33P]ATP by scintillation counting method relative to control
NCI-H1975 = assay: Antiproliferative activity against human NCI-H1975 cells assessed as inhibition of cell viability after 72 hrs by CCK-8 assay; assay type: functional, cell-based; settings: NCI-H1975, 72 h
Procedure, shortened: (§1)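 Cells kept at 37 °C, 5% CO2 in DMEM or RPMI-1640 with 10% FBS and 1% penicillin/streptomycin, then seeded at 3000 cells/well (adherent) or 10,000 cells/well (suspension). Exposed to a range of concentrations for 72 h. CCK-8 added for 1-4 h before reading A450. […] Three independent experiments.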

[2] = target: CDK6/cyclin D3 (Homo sapiens) (UniProt P30281+Q00534); assay: Inhibition of recombinant full-length human CDK6/cyclinD3 at 500 nM using histone H1 as substrate measured after 40 mins in presence of [gamma33P]ATP by scintillation counting method relative to control; assay type: protein-complex assay
Procedure, shortened: (§2)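 Percent inhibition of kinase activity at a single compound concentration, measured by the outsourced Eurofins KinaseProfiler panel. Values are the mean of two independent experiments.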

A549 [3] = assay: Inhibition of colony formation in human A549 cells after 12 days by crystal violet staining based assay; assay type: functional, cell-based
Procedure, shortened: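 Cells exposed to compound, then washed, trypsinized and reseeded at 300 cells per well in 6-well plates. Colonies grew 10-14 days (legend: 12 days), were fixed in methanol 30 min, stained overnight with 0.5% crystal violet and imaged.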

[4] = target: Ribosomal protein S6 kinase alpha-2 (Homo sapiens) (UniProt Q15349); assay: Inhibition of human Rsk2 (2 to end residues) at 1 uM using KKKNRTLSVA as substrate measured after 40 mins in presence of [gamma33P]ATP by scintillation counting method relative to control; procedure, shortened: as §2
[5] = test system: Eukaryotic elongation factor 2 kinase (Homo sapiens), O00418 [H23R]; assay: Inhibition of recombinant human EEF2K H23R mutant (2 to end residues) at 1 uM using RKKFGESEKTKTKEFL as substrate measured after 40 mins in presence of [gamma33P]ATP by scintillation counting method relative to control
[6] = target: Ribosomal protein S6 kinase alpha-5 (Homo sapiens) (UniProt O75582); assay: Inhibition of recombinant human MSK1 (2 to end residues) at 1 uM using GRPRTSSFAEGKK as substrate measured after 40 mins in presence of [gamma33P]ATP by scintillation counting method relative to control
[7] = target: Leucine-rich repeat serine/threonine-protein kinase 2 (Homo sapiens) (UniProt Q5S007); assay: Inhibition of recombinant human LRRK2 (970 to end residues) at 1 uM using RLGRDKYKTLRQIRQ as substrate measured after 40 mins in presence of [gamma33P]ATP by scintillation counting method relative to control
Homo sapiens [8] = species: Homo sapiens; assay: Inhibition of recombinant full-length human pkb-alpha S478G mutant at 1 uM using GRPRTSSFAEGKK as substrate measured after 40 mins in presence of [gamma33P]ATP by scintillation counting method relative to control
A549 [9] = assay: Antiproliferative activity against human A549 cells assessed as inhibition of cell viability at 1 uM after 72 hrs by CCK-8 assay relative to control; assay type: functional; settings: A549, 72 h
Procedure, shortened: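 Single-concentration viability screen using CCK-8. Cells were seeded at 3000/well and treated for 72 h. A450 read after 1-4 h with reagent. Percent inhibition calculated against untreated control and blank wells as (Ac−As)/(Ac−Ab)×100%.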

Hep 3B2 = assay: Antiproliferative activity against human Hep3B cells assessed as inhibition of cell viability after 72 hrs by CCK-8 assay; assay type: functional, cell-based; procedure, shortened: as §1
CCRF-CEM = assay: Antiproliferative activity against human CCRF-CEM cells assessed as inhibition of cell viability after 72 hrs by CCK-8 assay; assay type: functional, cell-based; procedure, shortened: as §1
[10] = target: Tyrosine-protein kinase JAK2 (Homo sapiens) (UniProt O60674); assay: Inhibition of recombinant human JAK2 (808 to end residues) at 1 uM using KTFCGTPEYLAPEVRREPRILSEEEQEMFRDFDYIADWC as substrate measured after 40 mins in presence of [gamma33P]ATP by scintillation counting method relative to control
[11] = target: CDK3/Cyclin E (Homo sapiens) (UniProt P24864+Q00526); assay: Inhibition of recombinant full-length human CDK3/cyclinE at 1 uM using Histone H1 as substrate measured after 40 mins in presence of [gamma33P]ATP by scintillation counting method relative to control; assay type: protein-complex assay
[12] = target: Phosphatidylinositol 3-kinase C2 domain-containing subunit gamma (Homo sapiens) (UniProt O75747); assay: Inhibition of recombinant human PI3KC2gamma (468 to 1203 residues) at 1 uM using phosphatidylinositol as substrate measured after 40 mins by HTRF assay relative to control
[13] = target: Mitogen-activated protein kinase kinase kinase 10 (Homo sapiens) (UniProt Q02779); assay: Inhibition of recombinant human MLK2 (1 to 449 residues) at 1 uM using myelin basic protein as substrate measured after 40 mins in presence of [gamma33P]ATP by scintillation counting method relative to control
[14] = target: Calcium/calmodulin-dependent protein kinase type 1G (Homo sapiens) (UniProt Q96NX5); assay: Inhibition of full-length recombinant human CaMK1 gamma at 1 uM using KKLRRTLSFAEPG as substrate measured after 40 mins in presence of [gamma33P]ATP by scintillation counting method relative to control; procedure, shortened: as §2
NCI-H1299 [15] = assay: Downregulation of NANOG in human H1299 cells at 0.25 to 1 uM by Western blot analysis; assay type: functional, cell-based
[16] = target: Casein kinase I isoform delta (Homo sapiens) (UniProt P48730); assay: Inhibition of recombinant human CK1delta (1 to 294 residues) at 1 uM using KRRRALS(p)VASLPGL as substrate measured after 40 mins in presence of [gamma33P]ATP by scintillation counting method relative to control
Homo sapiens [17] = species: Homo sapiens; assay: Inhibition of recombinant human BrSK2 […] mutant (2 to end residues) at 1 uM using KKLNRTLSFAEPG as substrate measured after 40 mins in presence of [gamma33P]ATP by scintillation counting method relative to control
NCI-H1299 [18] = assay: Downregulation of cyclin T1 expression in human H1299 cells at 0.25 to 1 uM after 24 hrs by Western blot analysis; assay type: functional, cell-based
Procedure, shortened: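 A549 and H1299 cells treated for 24 h with serial dilutions alongside a DMSO control. Protein extracts resolved and immunoblotted.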

Homo sapiens [19] = species: Homo sapiens; assay: Inhibition of recombinant full-length human AURKA I31F mutant at 1 uM using LRRASLG as substrate measured after 40 mins in presence of [gamma33P]ATP by scintillation counting method relative to control
[20] = target: CDK9/cyclin T1 (Homo sapiens) (UniProt O60563+P50750); assay: Inhibition of recombinant full-length human CDK9/cyclinT1 at 500 nM using KTFCGTPEYLAPEVRREPRILSEEEQEMFRDFDYIADWC peptide as substrate measured after 40 mins in presence of [gamma33P]ATP by scintillation counting method relative to control; assay type: protein-complex assay; procedure, shortened: as §2

Mitogen-activated protein kinase 11 (Homo sapiens), sequence (Q15759 whole entry): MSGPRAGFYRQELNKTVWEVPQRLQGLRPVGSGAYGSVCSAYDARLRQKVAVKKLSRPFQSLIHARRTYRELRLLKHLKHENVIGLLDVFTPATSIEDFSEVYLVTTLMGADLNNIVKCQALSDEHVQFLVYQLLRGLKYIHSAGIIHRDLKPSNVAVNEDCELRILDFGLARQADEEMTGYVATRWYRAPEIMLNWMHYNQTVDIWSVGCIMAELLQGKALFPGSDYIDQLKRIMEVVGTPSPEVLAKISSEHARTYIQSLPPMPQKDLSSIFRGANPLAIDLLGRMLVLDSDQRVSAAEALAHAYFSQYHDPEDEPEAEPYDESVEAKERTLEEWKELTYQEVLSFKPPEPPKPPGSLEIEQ
Leucine-rich repeat serine/threonine-protein kinase 2 (Homo sapiens), sequence (Q5S007 whole entry): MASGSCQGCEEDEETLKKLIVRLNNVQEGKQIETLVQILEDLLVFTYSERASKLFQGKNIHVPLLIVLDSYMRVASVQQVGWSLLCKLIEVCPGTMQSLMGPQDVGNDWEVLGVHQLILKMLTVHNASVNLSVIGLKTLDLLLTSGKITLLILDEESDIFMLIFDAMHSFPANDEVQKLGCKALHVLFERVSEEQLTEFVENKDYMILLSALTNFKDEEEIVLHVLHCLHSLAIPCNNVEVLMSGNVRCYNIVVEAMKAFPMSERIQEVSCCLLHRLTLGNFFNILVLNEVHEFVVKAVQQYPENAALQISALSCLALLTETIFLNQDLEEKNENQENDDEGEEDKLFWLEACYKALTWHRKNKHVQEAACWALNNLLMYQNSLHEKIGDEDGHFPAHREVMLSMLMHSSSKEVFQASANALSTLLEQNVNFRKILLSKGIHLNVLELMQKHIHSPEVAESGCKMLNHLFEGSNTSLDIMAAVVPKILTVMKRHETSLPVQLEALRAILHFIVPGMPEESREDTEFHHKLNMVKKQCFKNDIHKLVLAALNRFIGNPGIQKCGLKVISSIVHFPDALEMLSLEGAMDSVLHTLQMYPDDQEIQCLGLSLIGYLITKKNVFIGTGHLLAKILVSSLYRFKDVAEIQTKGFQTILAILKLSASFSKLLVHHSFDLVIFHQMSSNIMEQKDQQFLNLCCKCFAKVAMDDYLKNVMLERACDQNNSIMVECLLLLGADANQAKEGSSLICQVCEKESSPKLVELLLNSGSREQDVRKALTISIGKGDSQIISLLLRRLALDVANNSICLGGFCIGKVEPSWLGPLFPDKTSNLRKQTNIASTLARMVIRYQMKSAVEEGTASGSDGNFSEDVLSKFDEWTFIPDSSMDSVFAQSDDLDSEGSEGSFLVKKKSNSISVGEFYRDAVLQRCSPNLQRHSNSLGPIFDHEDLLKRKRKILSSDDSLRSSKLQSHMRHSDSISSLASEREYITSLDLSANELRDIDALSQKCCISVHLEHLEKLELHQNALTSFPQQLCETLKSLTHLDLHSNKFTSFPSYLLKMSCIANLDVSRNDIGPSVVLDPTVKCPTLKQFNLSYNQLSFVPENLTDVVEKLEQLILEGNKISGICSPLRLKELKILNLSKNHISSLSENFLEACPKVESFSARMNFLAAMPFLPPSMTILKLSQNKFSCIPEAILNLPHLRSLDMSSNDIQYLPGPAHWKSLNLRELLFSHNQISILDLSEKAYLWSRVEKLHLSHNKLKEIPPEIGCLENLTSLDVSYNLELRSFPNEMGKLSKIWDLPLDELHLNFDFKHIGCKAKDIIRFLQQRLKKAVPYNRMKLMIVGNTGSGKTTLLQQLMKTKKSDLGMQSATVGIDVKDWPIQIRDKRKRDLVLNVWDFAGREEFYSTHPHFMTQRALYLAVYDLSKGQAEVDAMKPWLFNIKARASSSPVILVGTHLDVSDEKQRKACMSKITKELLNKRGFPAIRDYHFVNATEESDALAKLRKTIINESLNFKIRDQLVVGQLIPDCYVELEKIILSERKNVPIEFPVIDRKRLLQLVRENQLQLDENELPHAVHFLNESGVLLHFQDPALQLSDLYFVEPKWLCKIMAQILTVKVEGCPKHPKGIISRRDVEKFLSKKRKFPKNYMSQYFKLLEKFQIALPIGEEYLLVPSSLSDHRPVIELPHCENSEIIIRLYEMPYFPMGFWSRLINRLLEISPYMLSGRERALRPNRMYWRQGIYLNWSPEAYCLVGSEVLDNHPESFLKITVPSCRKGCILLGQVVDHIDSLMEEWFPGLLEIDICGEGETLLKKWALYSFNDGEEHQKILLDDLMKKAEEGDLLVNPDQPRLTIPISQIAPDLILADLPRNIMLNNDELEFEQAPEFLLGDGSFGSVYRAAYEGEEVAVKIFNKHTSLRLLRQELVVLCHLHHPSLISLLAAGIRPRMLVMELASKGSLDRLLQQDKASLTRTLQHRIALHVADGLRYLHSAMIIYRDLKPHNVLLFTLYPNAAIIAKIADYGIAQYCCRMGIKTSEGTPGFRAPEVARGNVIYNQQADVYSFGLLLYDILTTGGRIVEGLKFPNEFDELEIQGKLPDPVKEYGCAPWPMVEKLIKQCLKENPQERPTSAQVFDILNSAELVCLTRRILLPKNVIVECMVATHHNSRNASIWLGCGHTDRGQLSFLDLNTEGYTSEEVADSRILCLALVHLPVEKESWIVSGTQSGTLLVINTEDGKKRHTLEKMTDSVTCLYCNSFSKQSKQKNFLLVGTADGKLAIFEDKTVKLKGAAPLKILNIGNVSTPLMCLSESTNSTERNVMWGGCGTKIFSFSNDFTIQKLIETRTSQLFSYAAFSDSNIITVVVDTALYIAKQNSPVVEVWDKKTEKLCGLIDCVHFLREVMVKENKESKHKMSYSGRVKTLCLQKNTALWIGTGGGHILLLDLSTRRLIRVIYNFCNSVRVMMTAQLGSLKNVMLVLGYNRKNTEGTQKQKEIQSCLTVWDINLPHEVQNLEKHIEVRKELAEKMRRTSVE
Ribosomal protein S6 kinase alpha-5 (Homo sapiens), sequence (O75582 whole entry, looked up): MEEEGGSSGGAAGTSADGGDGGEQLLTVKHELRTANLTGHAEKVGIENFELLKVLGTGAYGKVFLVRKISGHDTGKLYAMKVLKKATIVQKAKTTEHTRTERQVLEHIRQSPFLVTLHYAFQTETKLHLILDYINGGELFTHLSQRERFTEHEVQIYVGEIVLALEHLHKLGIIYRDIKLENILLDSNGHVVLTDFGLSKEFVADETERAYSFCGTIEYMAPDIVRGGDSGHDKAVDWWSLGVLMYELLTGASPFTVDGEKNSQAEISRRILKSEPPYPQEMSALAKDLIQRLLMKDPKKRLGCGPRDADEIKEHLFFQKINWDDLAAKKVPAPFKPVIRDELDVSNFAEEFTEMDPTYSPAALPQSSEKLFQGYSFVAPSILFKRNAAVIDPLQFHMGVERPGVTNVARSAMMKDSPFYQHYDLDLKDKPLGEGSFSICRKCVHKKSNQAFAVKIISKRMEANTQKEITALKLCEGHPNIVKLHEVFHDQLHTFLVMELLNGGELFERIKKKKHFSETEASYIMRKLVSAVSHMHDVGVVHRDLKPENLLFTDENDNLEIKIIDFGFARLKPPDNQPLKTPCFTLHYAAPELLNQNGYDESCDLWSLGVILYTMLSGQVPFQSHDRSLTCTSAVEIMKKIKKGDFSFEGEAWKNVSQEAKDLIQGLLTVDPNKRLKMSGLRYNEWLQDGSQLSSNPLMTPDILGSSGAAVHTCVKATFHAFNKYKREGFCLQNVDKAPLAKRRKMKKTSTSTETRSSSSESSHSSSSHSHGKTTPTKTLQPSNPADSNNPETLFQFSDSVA
Casein kinase I isoform delta (Homo sapiens), sequence (P48730 whole entry, looked up, the tested form may be a part, canonical isoform): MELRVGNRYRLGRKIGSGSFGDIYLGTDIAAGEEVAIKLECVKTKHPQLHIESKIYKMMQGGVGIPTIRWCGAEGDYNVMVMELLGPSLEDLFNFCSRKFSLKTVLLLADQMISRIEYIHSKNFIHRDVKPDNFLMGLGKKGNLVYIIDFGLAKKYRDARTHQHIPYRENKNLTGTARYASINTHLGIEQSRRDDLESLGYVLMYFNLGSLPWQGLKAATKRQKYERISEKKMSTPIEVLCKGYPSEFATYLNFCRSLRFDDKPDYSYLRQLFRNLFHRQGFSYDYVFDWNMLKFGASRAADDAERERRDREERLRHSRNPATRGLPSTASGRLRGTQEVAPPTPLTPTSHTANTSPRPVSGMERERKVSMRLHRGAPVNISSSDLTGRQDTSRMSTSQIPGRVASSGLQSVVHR
Eukaryotic elongation factor 2 kinase (Homo sapiens), O00418 [H23R], sequence (O00418 whole entry H23R): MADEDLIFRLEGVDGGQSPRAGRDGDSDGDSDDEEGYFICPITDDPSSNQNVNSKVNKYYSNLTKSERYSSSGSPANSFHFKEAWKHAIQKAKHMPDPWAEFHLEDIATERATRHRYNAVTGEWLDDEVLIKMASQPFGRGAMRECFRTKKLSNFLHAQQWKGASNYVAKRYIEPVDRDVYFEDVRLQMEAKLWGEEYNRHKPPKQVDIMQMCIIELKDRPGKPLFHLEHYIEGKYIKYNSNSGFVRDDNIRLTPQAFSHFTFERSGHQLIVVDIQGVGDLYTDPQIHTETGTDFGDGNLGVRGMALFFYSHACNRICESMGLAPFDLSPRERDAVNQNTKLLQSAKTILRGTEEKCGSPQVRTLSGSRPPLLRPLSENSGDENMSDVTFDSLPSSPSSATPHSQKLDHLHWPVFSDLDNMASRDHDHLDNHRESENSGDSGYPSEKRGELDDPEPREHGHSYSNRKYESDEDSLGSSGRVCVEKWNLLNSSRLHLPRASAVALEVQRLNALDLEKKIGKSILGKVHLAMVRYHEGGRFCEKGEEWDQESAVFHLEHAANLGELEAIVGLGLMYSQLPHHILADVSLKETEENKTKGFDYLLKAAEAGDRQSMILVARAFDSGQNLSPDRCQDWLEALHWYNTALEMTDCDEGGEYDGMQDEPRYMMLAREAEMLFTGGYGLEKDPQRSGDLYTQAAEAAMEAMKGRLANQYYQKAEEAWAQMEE

Q: Which inhibition [1] does the source give for CN(C)C(=O)c1cc2cnc(Nc3ccc(NC(=O)CCCCCCCN=C=S)cc3)nc2n1C1CCCC1 here?
A: 27%

Q: And the IC50 (NCI-H1975)?
A: 0.837 µM

Q: And the inhibition [2]?
A: 48%

Q: And the inhibition (A549 [3])?
A: Dose-dependent effect

Q: What about the inhibition [4] of the same molecule?
A: 19%

Q: And the inhibition [5]?
A: -10%

Q: And the inhibition [6]?
A: 5%

Q: What about the inhibition [7] of the same molecule?
A: 8%

Q: And the inhibition (Homo sapiens [8])?
A: 5%

Q: And the inhibition at 1 µM (A549 [9])?
A: 85.6%

Q: And the IC50 (Hep 3B2)?
A: 5.61 µM

Q: And the IC50 (CCRF-CEM)?
A: > 10 µM

Q: What about the inhibition [10] of the same molecule?
A: 4%

Q: And the inhibition [11]?
A: 82%

Q: And the inhibition [12]?
A: 3%

Q: And the inhibition [13]?
A: 65%

Q: What about the inhibition [14] of the same molecule?
A: 21%

Q: What about the Activity (NCI-H1299 [15]) of the same molecule?
A: Active

Q: What about the inhibition [16] of the same molecule?
A: -2%

Q: What about the inhibition (Homo sapiens [17]) of the same molecule?
A: 14%

Q: And the Activity (NCI-H1299 [18])?
A: Active

Q: What about the inhibition (Homo sapiens [19]) of the same molecule?
A: 95%

Q: What about the inhibition [20] of the same molecule?
A: 98%
